From PubChem BioAssay
bCat KO growth: primary screen for growth suppressors in beta-catenin knockout HCT116 cells (colon tumor, human); AID 818, 2007; actives 1.5% (n = 140,000); HCT116 beta-catenin knockout viability, CellTiter-Glo, 60 h; hits give low values; viability, % at 10 µM;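 active = viability at or under a set limit, the compound median less 4 SD, cut at about 6% in these data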
H69AR inhibit: proliferation blockers of H69AR lung cancer cells, primary screen, cell-based, human, 86K library; AID 598, 2007; actives 6% (n = 85,000); viability, % at 10 µM; H69AR lung tumor viability, ATP luminescence, 72 h; hits give low values;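 active = viability at or below 40%; inactive = viability above 40%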;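 also: multidrug resistant small cell line overexpressing MRP-1 efflux transporter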
Fibroblast inh: antiproliferative effect on LL 47 fibroblasts – human, LL 47 cells, CellTiter-Glo luminescence, primary screen. LL 47 human lung fibroblast viability, ATP luminescence; hits give low values. viability, % at 10 µM. actives 1.1% (n = 85,000);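 active = viability at or below 50% in the single dose screen; inactive = viability above 50%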;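 also: compound exposure lasted 72 h before the ATP readout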
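material = human LL 47 lung fibroblast cells | dosing = compounds added from tenfold dosing solution, 0.1% DMSO final | timing = overnight cell rest, 72 h compound treatment at 37 °C | measured by = CellTiter-Glo luminescence measuring cellular ATP | evaluation = % viability versus median cells-only luminescence | control set = cell-only wells, no compound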
HCT116 PTEN-null: growth suppression of PTEN-null HCT116, primary screen, cell-based, CellTiter-Glo. actives 1.2% (n = 140,000). HCT116 PTEN-null viability, 60 h; hits give low values. viability, % at 10 µM;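 active = viability at or below a set limit, 4 SD under the median of all tested compounds, cut at about 3.7% in these data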;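 also: PTEN knockout HCT116 line with beta catenin targeted HCT116 as companion control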
HUVEC prolif 384: inhibitors of HUVEC proliferation, primary screen, cell-based, 384-well | AID 648, 2007 | viability, % at 10 µM (by protocol) | actives 1.1% (n = 86,000) | CellTiter-Glo luminescence, 72 h; hits give low values;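 active = viability at or below 30%; inactive = viability above 30%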
Large screens that a line does not name were inactive. This excerpt belongs to a sample that is enriched for hits.

Cc1ccc(C(=O)O/N=C(\N)c2ccc(Br)cc2)cc1C	H69AR inhibit 28
CCOc1cc(C)c(-c2onc(C(F)(F)F)c2-c2csc(C)n2)c(O)c1	H69AR inhibit 3.9
COc1cccc(NC(=O)N(C2CCCCC2)C(C)c2cccs2)c1 (stereo not given)	none
CCCCSc1nc(SCC(=O)NCc2ccco2)c2c3c(sc2n1)COC(C)(CC)C3 (stereo not given)	none (no result: H69AR inhibit, Fibroblast inh, HUVEC prolif 384)
Cc1ccc(OCCn2cnc3ccccc3c2=O)c([N+](=O)[O-])c1	none (no result: H69AR inhibit, Fibroblast inh, HUVEC prolif 384)
COc1ccccc1/C=C/C(=O)c1c2c(c(C)[nH]c1=O)CCCC2	bCat KO growth 5.4, HCT116 PTEN-null 3.2 (no result: H69AR inhibit, Fibroblast inh, HUVEC prolif 384)
Cc1cc(C(=O)COC(=O)CN=C2NS(=O)(=O)c3ccccc32)c(C)n1CCc1ccc(Cl)cc1	none (no result: H69AR inhibit, Fibroblast inh, HUVEC prolif 384)
Cc1ccc(NC2=C(Cl)C(=O)c3ccccc3C2=O)cc1	bCat KO growth 0.9, HCT116 PTEN-null 0.8 (no result: H69AR inhibit, Fibroblast inh, HUVEC prolif 384)
Cc1cc(C)c(C)c(S(=O)(=O)NCC(=O)Nc2sc3c(c2C(N)=O)CCCC3)c1C	none (no result: H69AR inhibit, Fibroblast inh, HUVEC prolif 384)
COc1ccc(S(=O)(=O)Oc2ccc3c(c2)O/C(=C\c2cccnc2)C3=O)cc1	H69AR inhibit 17
Cc1c(C#N)c(N=CN(C)C)c(C(=O)c2ccc(Br)cc2)n1-c1ccccc1	none
CCCCc1nc2sc3c(SCC(=O)NCc4ccco4)ncnc3c2c2c1CCC2	H69AR inhibit 32, Fibroblast inh 47
CCCCNC(=O)CSc1nc2ccc(N3CCOCC3)cc2c(=O)n1CCc1ccccc1	H69AR inhibit 8.9, HUVEC prolif 384 26
Oc1ccccc1-c1cc(-c2ccc3c(c2)OCCO3)n[nH]1	H69AR inhibit 17
CCOC(=O)c1sc(NC(=O)CCn2nnc3ccccc32)c(C(=O)OCC)c1C	H69AR inhibit 36 (no result: bCat KO growth, HCT116 PTEN-null)
COc1ccccc1CN(Cc1cc2c(C)ccc(C)c2[nH]c1=O)Cc1nnnn1Cc1ccco1	none
CN1C2=NCCN2C(=O)c2ccccc21	none
Cc1nc2c(-c3ccccc3)c(C)nn2c(C)c1CCC(=O)NCc1ccco1	none
O=C(CSc1nc(-c2ccccc2)c(-c2ccccc2)[nH]1)NCc1ccco1	none
COc1ccc(NC(=O)/C(Cl)=C(/Cl)S(=O)Cc2ccccc2)cn1 (stereo not given)	bCat KO growth 1.5, H69AR inhibit 1.7, Fibroblast inh 1.2, HCT116 PTEN-null 1.5, HUVEC prolif 384 2.2
COc1cc(C(=O)Nc2cccc(-c3nc4cc(C)ccc4o3)c2)cc(OC)c1OC	H69AR inhibit 28
Cc1cc(C)n2nc(SCC(=O)Nc3c(C)nn(-c4ccccc4)c3C)nc2n1	none
N#CCCN(C1CCCCC1)S(=O)(=O)CCOc1ccccc1	none
COc1ccc(C2NC(C(=O)O)Cc3c2[nH]c2ccccc32)cc1OC (stereo not given)	none
Cc1cc(C(=O)N2CCN(c3ccccc3)CC2)c(C)o1	none
CCOc1cccc2cc(-c3csc(NC(=O)CCC(=O)N4CCC(C)CC4)n3)c(=O)oc12	H69AR inhibit 18, Fibroblast inh 22, HUVEC prolif 384 28
COc1cc(CNCc2ccccn2)ccc1OCc1ccc(Cl)cc1Cl	bCat KO growth 2.4, HCT116 PTEN-null 3.5 (no result: H69AR inhibit, Fibroblast inh, HUVEC prolif 384)
COc1cc(NC(=O)c2cc3c(C)nc4ccccc4c3o2)cc(OC)c1OC	H69AR inhibit 35
COc1ccc(S(=O)(=O)N2CCCN(CC(=O)Nc3ccc4c(c3)OCO4)CC2)cc1	none
CCN1CCN(c2cc(C)c3cc(NC(=O)c4cncc(Br)c4)ccc3n2)CC1	bCat KO growth 1.0, HCT116 PTEN-null 1.2, HUVEC prolif 384 23.4
Cc1cc(NC(=O)CSc2nc(C(C)C)nc3sc4c(c23)CCCC4)no1	H69AR inhibit 5.6, Fibroblast inh 18
CCOC(=O)CC1=C(C(=O)OCC)C(c2ccc(C)o2)C(C#N)=C(N)O1 (stereo not given)	none
Cc1ccccc1NS(=O)(=O)c1ccc(F)cc1	none
CCn1c(SCC(=O)Nc2nc(C)cs2)nnc1C(NC(=O)c1ccccc1Cl)C(C)C (stereo not given)	H69AR inhibit 38
COc1ccc(OC)c(/C(O)=C/C(=O)C(=O)Nc2cc(C)ccc2OC)c1	none
COc1ccccc1Nc1nc(C2(C)CCC(=O)O2)cs1 (stereo not given)	none
